Experimental data from ChEMBL document CHEMBL2062438, “Probing the structural requirements for vitamin D3 inhibition of the hedgehog signaling pathway” (Bioorg Med Chem Lett, 2012).

Key:
[1] = Upregulation of CYP24A1 mRNA expression in human U87MG cells at 10 uM after 24 hrs by RT-PCR analysis relative to DMSO-treated control; assay type: functional, cell-based; conditions: U-87MG ATCC
HT-29 [2] = test: Upregulation of CYP24A1 mRNA expression in human HT-29 cells at 10 uM after 24 hrs by RT-PCR analysis relative to DMSO-treated control; assay type: functional
HT-29 [3] = test: Down-regulation of Gli1 mRNA expression in human HT-29 cells at 10 uM after 24 hrs by RT-PCR analysis relative to DMSO-treated control; assay type: functional
[4] = Growth inhibition of human U87MG cells after 72 hrs by MTS assay; assay type: functional, U-87MG ATCC; conditions: U-87 MG
Method in brief: (§1)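 Cells seeded at 3000/well, incubated overnight at 37 °C in 5% CO2, then treated in triplicate at varying concentrations in 1% DMSO final for 72 h. Viable cells read by MTS. GI50 given as mean ± SEM of at least two separate experiments.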

HT-29 [5] = test: Growth inhibition of human HT-29 cells overexpressing VDR gene after 72 hrs by MTS assay; assay type: functional; conditions: HT-29, 72 h; method in brief: as §1
Vitamin D3 receptor [6] = molecular target: T1, Vitamin D3 receptor (Homo sapiens, UniProt P11473); test: Binding affinity to full length human VDR expressed in mouse C3H10T1/2 cells assessed as upregulation of CYP24A1 mRNA expression at 5 uM after 24 hrs by RT-PCR analysis relative to control; assay type: ADME, cell-based; conditions: c3h 10t1/2, 24 h
T1 sequence (P11473 whole entry): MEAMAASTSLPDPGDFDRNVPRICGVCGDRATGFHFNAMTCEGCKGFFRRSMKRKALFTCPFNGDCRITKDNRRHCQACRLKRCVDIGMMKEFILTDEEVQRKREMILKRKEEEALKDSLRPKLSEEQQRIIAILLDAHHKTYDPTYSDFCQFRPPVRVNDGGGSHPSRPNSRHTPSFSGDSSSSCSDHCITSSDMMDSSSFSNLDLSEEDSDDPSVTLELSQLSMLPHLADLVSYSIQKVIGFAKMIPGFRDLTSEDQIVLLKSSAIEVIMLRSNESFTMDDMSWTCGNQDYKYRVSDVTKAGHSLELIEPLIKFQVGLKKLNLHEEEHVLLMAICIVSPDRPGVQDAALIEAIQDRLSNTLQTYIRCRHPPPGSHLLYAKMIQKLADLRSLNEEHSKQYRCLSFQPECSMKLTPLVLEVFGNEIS
Method in brief: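 Mouse C3H10T1/2 cells treated with analogue at 5 µM for 24 h. Cyp24A1 mRNA was measured and expressed relative to DMSO control, which was set to 1.0.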

[7] = molecular target: Protein smoothened (Homo sapiens) (UniProt Q99835); test: Inhibition of SMO expressed in mouse C3H10T1/2 cells assessed as down-regulation of Gli1 mRNA expression at 5 uM after 24 hrs by RT-PCR analysis relative to oxysterol; assay type: cell-based; parameters: scale not given: the % may be the effect or the level left; conditions: C3H 10T1/2
Protein smoothened (Homo sapiens), sequence (Q99835 whole entry): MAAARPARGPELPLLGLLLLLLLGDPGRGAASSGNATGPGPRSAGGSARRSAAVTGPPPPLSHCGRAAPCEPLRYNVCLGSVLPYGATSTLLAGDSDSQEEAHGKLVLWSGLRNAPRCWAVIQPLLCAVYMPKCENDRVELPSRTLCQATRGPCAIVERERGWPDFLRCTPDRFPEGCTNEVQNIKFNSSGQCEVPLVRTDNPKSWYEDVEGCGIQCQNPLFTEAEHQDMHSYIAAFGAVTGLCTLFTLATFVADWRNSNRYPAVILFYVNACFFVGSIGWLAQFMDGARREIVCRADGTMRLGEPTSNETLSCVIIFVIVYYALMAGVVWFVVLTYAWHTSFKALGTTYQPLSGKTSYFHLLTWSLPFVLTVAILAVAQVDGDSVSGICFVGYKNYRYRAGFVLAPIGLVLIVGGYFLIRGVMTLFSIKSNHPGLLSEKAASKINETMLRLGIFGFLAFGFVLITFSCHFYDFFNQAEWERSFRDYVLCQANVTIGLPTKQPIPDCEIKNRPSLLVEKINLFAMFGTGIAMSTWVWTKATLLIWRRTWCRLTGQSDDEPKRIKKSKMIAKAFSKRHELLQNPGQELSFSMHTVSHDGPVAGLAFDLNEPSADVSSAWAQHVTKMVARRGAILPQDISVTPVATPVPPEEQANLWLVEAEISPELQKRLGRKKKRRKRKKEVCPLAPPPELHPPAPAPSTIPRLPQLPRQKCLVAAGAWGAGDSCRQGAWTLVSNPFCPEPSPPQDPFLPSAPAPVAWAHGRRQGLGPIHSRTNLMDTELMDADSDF
Method in brief: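 Hh-dependent C3H10T1/2 cells, with the pathway activated by oxysterol, co-treated with analogue at 5 µM for 24 h. Endogenous Gli1 mRNA is reported as % of the oxysterol control, set at 100%.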

Vitamin D3 receptor [8] = molecular target: T1, Vitamin D3 receptor; test: Binding affinity to full length human VDR by fluorescence polarization-based competitive assay; assay type: ADME
Method in brief: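 Competitive fluorescence polarization binding using full-length human VDR and a tight-binding fluorescent VDR ligand; analogues tested at 50 and 100 µM.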

[9] = Down-regulation of Gli1 mRNA expression in human U87MG cells at 10 uM after 24 hrs by RT-PCR analysis relative to DMSO-treated control; assay type: functional, cell-based; conditions: U-87MG ATCC
U-87 MG = test: Ratio of CYP24A1 mRNA upregulation in human […] cells to upregulation of CYP24A1 mRNA in human U87MG cells; assay type: functional, U-87MG ATCC

SMILES | fold change (FC) [1] | fold change (FC) (HT-29 [2]) | fold change (FC) (HT-29 [3]) | GI50 [4] | GI50 (HT-29 [5]) | Activity (Vitamin D3 receptor [6]) | Activity [7] | Activity (Vitamin D3 receptor [8]) | fold change (FC) [9] | Ratio (U-87 MG)
C=C1CC[C@H](O)C/C1=C\C=C1/CCC[C@]2(C)[C@@H]([C@H](C)CO)CC[C@@H]12 | 0.8 | 3.3 | 1.3 | 88.8 µM | > 100 µM | 12.5 | 66.7% | > 100 µM | 0.8 | –
CC(C)CCC[C@@H](C)[C@H]1CC[C@H]2C(CCC3C[C@@H](O)CCC3C)CCC[C@]12C (some centres not stated) | 0.8 | 1.4 | 1.4 | > 100 µM | > 100 µM | 1.5 | 82.1% | > 100 µM | 0.8 | –
C=C1CC[C@H](O)C/C1=C/C=C1\CCC[C@]2(C)[C@@H]([C@H](C)/C=C/[C@H](C)C(C)C)CC[C@@H]12 [ERGOCALCIFEROL] | 49.6 | 10902 | 1.1 | 33.7 µM | > 100 µM | 2410 | 28.1% | > 100 µM | 0.9 | 25
C=C1CC[C@H](O)C/C1=C/CO | 0.6 | 0.7 | 0.9 | > 100 µM | > 100 µM | 2 | 80.9% | > 100 µM | 0.9 | –
C=C1CCC=C/C1=C/C=C1\CCC[C@]2(C)[C@@H]([C@H](C)CCCC(C)C)CC[C@@H]12 | 0.9 | 1.9 | 1.8 | 48.5 µM | > 100 µM | 3 | 79.4% | > 100 µM | 1 | –
CC(C)CCC[C@@H](C)[C@H]1CC[C@H]2C(=O)CCC[C@]12C | 0.5 | 1 | 1.1 | 12.1 µM | > 100 µM | 3 | 66.1% | > 100 µM | 0.9 | –
C=C1CC[C@H](O)C/C1=C\C=C1/CCC[C@]2(C)[C@@H]([C@H](C)CCCC(C)C)CC[C@@H]12 | 33.8 | 27.5 | 1.2 | 46 µM | > 100 µM | 43.5 | 69.7% | > 100 µM | 1.1 | –
C=C1CC[C@H](O)C/C1=C/C=C1\CCC[C@]2(C)[C@@H]([C@H](C)CO)CC[C@@H]12 | 4.8 | 69.1 | 2.7 | > 100 µM | > 100 µM | 1350 | 80% | > 100 µM | 1 | –
C[C@H](CO)[C@H]1CC[C@H]2[C@@H](O)CCC[C@]12C | 0.7 | 1 | 1.2 | > 100 µM | > 100 µM | 4.1 | 87.6% | > 100 µM | 1 | –
C=C1CC[C@H](O)C/C1=C/C(O)C1(O)CCC[C@]2(C)[C@@H]([C@H](C)CCCC(C)C)CC[C@@H]12 (some centres not stated) | 0.5 | 1.2 | 0.9 | 25.9 µM | > 100 µM | 6.7 | 144% | > 100 µM | 1.1 | –
C=C1CC[C@H](O)C/C1=C/C=C1\CCC[C@]2(C)[C@@H]([C@H](C)CCCC(C)C)CC[C@@H]12 [CHOLECALCIFEROL] | 12.2 | 14697 | 1.3 | 23.2 µM | 68.5 µM | 8340 | – | > 100 µM | 0.7 | 10000
CC(C)[C@@H](C)/C=C/[C@@H](C)[C@H]1CC[C@H]2[C@@H](O)CCC[C@]12C | 0.3 | 0.7 | 0.9 | 19 µM | 49.7 µM | 2.3 | 32.1% | > 100 µM | 0.8 | –
CC(C)CCC[C@@H](C)[C@H]1CC[C@H]2[C@@H](O)CCC[C@]12C | 0.4 | 1.1 | 1.1 | 5.7 µM | 66.5 µM | 3.6 | 46.4% | > 100 µM | 0.7 | –
CC(C)CCC[C@@H](C)[C@H]1CCC2=CCCC[C@@]21C | 0.5 | 1.1 | 1.1 | > 100 µM | > 100 µM | 2.3 | 111% | > 100 µM | 1 | –
